# From PubChem BioAssay
# The entries come from a sample that favours hits as a whole.
# Jurkat NFkB inh: inhibitors of the PMA/ionomycin-induced NF-kB reporter in Jurkat cells | PMA/ionomycin-induced NF-kB luciferase reporter, luminescence | inhibition, % at 4 µM | 0.53% of 330,000 active | AID 435003; in the data active = inhibition above about 50%
# CHOP inhibitor: CHOP inhibition in unfolded protein response. CHO-K1 CHOP-promoter luciferase, tunicamycin-induced, 15-18 h. 3.8% of 220,000 active. inhibition, % at 10 µM;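 active = compounds that reduced the stress-induced luciferase reporter signal by more than about 70% of percent inhibition, limit read from the data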;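 also: 0% = tunicamycin plus vehicle and 100% = wells without tunicamycin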
# CHOP UPR activ: activators of apoptotic arm of unfolded protein response (CHOP) | CHO-CHOP luciferase reporter, UPR activation, luminescence; percent of tunicamycin response over DMSO baseline | activation, % at 10 µM | 0.34% of 330,000 active | AID 449763;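 active = at 10 µM dose, activation of 40% or more, normalized to positive control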;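 also: 100% = tunicamycin at 10 µg/mL and 0% = DMSO alone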
#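 Test system: CHO CHOP reporter cells. Input: 500 CHO-CHOP cells per well. Medium: F12 with 10% FBS. Technique: luciferase luminescence. Measure: percent activation relative to tunicamycin control. Dosing: 10 µM compound, 0.5% DMSO. Timing: 16-18 h cell attachment, then 6 h compound exposure, 37 °C.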
# UPR XBP1 act: adaptive UPR (XBP1) activation; CHO-XBP1 luciferase reporter, IRE1-XBP1 UPR activation, luminescence; percent of tunicamycin response, DMSO as zero; activation, % at 20 µM; 0.33% of 330,000 active;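 active = versus positive control, 20 µM dose yields 30% or more activation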;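 also: 100% = tunicamycin at 10 µg/mL and 0% = DMSO only wells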
#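 Assay system: CHO-XBP1 luciferase reporter cells; Schedule: 6 h treatment, 37 °C; Detection: glow luminescence from Steady-Glo reagent; Benchmarks: high control tunicamycin 10 µg/mL final, low control DMSO vehicle only.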
# 697 NFkB inh: lowers PMA/ionomycin-induced NF-kB signal in 697 B cells | 0.33% of 330,000 active | inhibition, % at 4 µM | 697 B-cell NF-kB luciferase reporter, 16 h; in the data active = inhibition above about 35%
# * marks the source's active call; other numbers are inactive results; . = not tested or not shown.
SMILES,Jurkat NFkB inh,CHOP inhibitor,CHOP UPR activ,UPR XBP1 act,697 NFkB inh
CCOC(=O)c1c2ccc(OCC(=O)N/N=C/c3ccccc3C(F)(F)F)cc2n2ccccc12,.,96.2*,.,.,.
CCOC(=O)C1(C(C)(C)CC)CC(CSc2nc3ccccc3[nH]2)OC1=O (centres undefined),-20.1,75.4*,-2.2,-2.8,-48.6
CCOC(=O)c1nnn(-c2nonc2-n2cccc2)c1CN1CCCCC1,-11.4,86.6*,3.6,0.7,-20.1
O=C(COc1ccc(Br)cc1Cl)NC1CCCCC1,-90.6,70.9*,3.3,0.4,-199.8
COc1ccc(CNC(=O)CCCn2c(SCC#N)nc3cc4c(cc3c2=O)OCO4)cc1,8.3,11.2,1.8,1.7,0.9
Cc1ccccc1NCC(=O)c1ccc(Br)cc1,-0.7,70.3*,2.4,-1.6,11.7
O=C(COC(=O)c1ccccc1Nc1ccccc1)c1ccccc1,-7.2,20.9,2.2,2.6,-18.9
O=C(Nc1ccc(C(F)(F)F)cc1)c1cc(S(=O)(=O)NCC2COc3ccccc3O2)ccc1F (centres undefined),13.8,81.8*,-0.9,-1.6,11.6
Cc1cc(-c2csc(N)n2)c(C)n1CCC(C)C,-2.8,79.3*,-3.6,1.8,-10.2
Cc1c(N=Nc2c(-c3ccc([N+](=O)[O-])cc3)[nH]n(C(N)=S)c2=O)cccc1[N+](=O)[O-],.,106.3*,.,.,.
CCOc1cc(Br)c(Br)c(C=Nc2ccc(NC(C)=O)cc2)c1O,8.9,86.8*,0.5,-3.2,11.3
CCCCOc1ccc(CNn2c(C)nc3ccccc3c2=O)cc1,-15.4,80.6*,1.1,-1.9,-13.7
O=S(=O)(NCCSc1ccc(Cl)cc1)c1ccc(F)cc1,3.3,70.7*,-1.2,0.4,-10.9
N#Cc1c(-c2ccccc2F)cc(C2CC2)nc1SCC(=O)c1cccs1,-2.2,21.7,1.9,-1.2,-30.4
CC(C)Cc1cc(C(=O)Nc2sc3c(c2C#N)CCC3)no1,0.5,10.3,-1.1,0.7,-10.4
C/C=C/CSc1nc2c(c(=O)[nH]c(=O)n2C)n1Cc1ccc(C)cc1,13.5,86.0*,2.0,5.3,1.0
Cc1ccccc1OCC(=O)Nc1cc(S(=O)(=O)N2CCCCC2)ccc1N1CCN(C)CC1,-8.9,-2.2,0.0,1.5,3.5
Cc1ccc(CSc2nnc(-c3ccc(NS(=O)(=O)c4ccccc4)cc3)o2)cc1,-14.7,71.0*,2.2,-4.0,3.4
CCN(CC)CC#CCC(C)(c1ccccc1)c1ccccc1,-10.8,37.4,-1.7,-0.9,-27.3
NCCCC[C@H]1CNC(=O)C(=O)N1CCc1cccc(F)c1,23.9,1.8,0.9,-2.9,18.1
CCCCN(C)S(=O)(=O)c1cc2c3c(c1)CCC(=O)N3CCC2,-3.9,.,1.4,1.0,-23.5
COc1ccc(NC(=S)NCCC2=CCCCC2)cc1OC,-9.1,11.5,2.5,-0.5,-27.2
O=Nc1c(O)n(Cc2ccccc2)c2ccccc12,1.6,15.4,0.6,-2.8,6.6
CCCCN1C(=O)c2ccc(C(=O)NCCN3C(=O)S/C(=C\c4cccnc4)C3=O)cc2C1=O,-8.4,76.3*,-0.6,-1.9,7.1
CCC(=O)OCc1c(C(F)(F)F)nn(C)c1Sc1ccc(Cl)cc1,5.1,78.9*,-3.5,3.2,-19.7
SMILES,Jurkat NFkB inh,CHOP inhibitor,CHOP UPR activ,UPR XBP1 act,697 NFkB inh
Cc1ccc(C)c(NC(=O)CN(C)C(=O)C2COc3ccccc3O2)c1 (centres undefined),-0.9,.,-0.5,-0.9,-13.1
CCN1/C(=C\c2ccc3cc(C)ccc3[n+]2CC)Sc2cc(C)c(C)cc21,.,55.2,.,.,.
Cc1cc(C)cc(C(=O)Nc2nc3ccccc3[nH]2)c1,-87.2,.,7.5,13.6,-75.0
CNC(=O)c1c(NC(=O)c2ccco2)sc2c1CCC2,-26.7,.,1.1,0.3,-39.0
CN(Cc1ccccc1)c1ccc(N2C(=O)CCCC2=O)cc1[N+](=O)[O-],-11.5,34.0,-1.8,-1.4,-18.3
CCSc1nc2sc3c(c2c(=O)[nH]1)CCCC3,-6.2,-6.9,-1.7,0.4,7.1
COc1cc(NC(=O)c2ccco2)c(OC)cc1NC(=O)CCC(=O)Nc1cc(C)ccc1C,21.1,11.2,0.8,-1.9,12.3
O=C(O)c1cc(N/N=C/c2ccc3c(c2)OCCO3)ccc1Cl,.,72.2*,.,.,.
CC1CCCCC1NC(=O)COc1ccccc1C#N (centres undefined),-13.2,.,0.7,0.3,-10.9
CCOc1ccc(-c2nc(N)ncc2-c2ccccc2)c(O)c1,-2.9,90.8*,0.5,1.7,-5.1
Cc1ccc(OCCCC(=O)Nc2ccc(Br)cc2)cc1,4.4,74.2*,-1.2,-1.6,27.5
CCn1c(=O)c2sccc2n(Cc2cc(C(=O)OC)ccc2OC)c1=O,9.9,.,0.9,5.1,2.3
Cc1cc(C(C)(C)C)oc1C(=O)O,23.1,11.9,-0.2,-0.1,-11.4
CCCN1C/C(=C/c2cccc([N+](=O)[O-])c2)C(=O)/C(=C/c2cccc([N+](=O)[O-])c2)C1,.,100.4*,.,.,.
O=C(CN1C(=O)NC2(CCCC2)C1=O)Nc1cc(Cl)ccc1Oc1ccccc1,12.2,.,0.0,-1.2,15.5
CCOC(=O)C1CCCN(c2nc3ccccc3nc2C(C#N)C(=O)NCc2ccccc2)C1 (centres undefined),-3.1,74.5*,-1.5,-3.8,20.9
Cc1cc(C(=O)COC(=O)Cc2n[nH]c(=O)c3ccccc23)c(C)n1-c1ccc2c(c1)OCO2,-0.8,84.6*,0.3,-1.4,-38.9
O=S(=O)(NC12CC3CC(CC(C3)C1)C2)c1ccc(F)cc1,-10.3,72.0*,-1.8,0.1,-0.6
COc1ccccc1CN(Cc1cc2cc(C)ccc2[nH]c1=O)Cc1nnnn1Cc1ccco1,-10.6,18.5,0.1,-1.7,-5.2
CCOc1ccc(S(=O)(=O)N2CCCC(C(=O)Nc3ccccc3)C2)cc1 (centres undefined),16.5,.,-3.6,0.8,2.2
CC(=O)N/C(=C\c1ccccc1)C(=O)OCc1ccc(F)cc1,11.9,.,2.9,-1.1,-2.4
COc1cccc(NC(=O)CSc2nc(=O)n(Cc3ccncc3)c3c2CCCC3)c1,10.6,.,0.1,0.7,-6.2
CCOC(=O)C1CCN(S(=O)(=O)c2ccc(OC)c(Cl)c2)CC1,-9.5,-22.3,1.3,-1.7,7.8
O=C(CCC(=O)c1ccc(F)cc1)Nc1cc(Cl)cc(Cl)c1,6.0,84.0*,-0.5,1.5,-17.2
Cc1ccc2cc(CN(CCCN(C)C)C(=O)NCc3ccccc3)c(=O)[nH]c2c1C,-42.9,74.1*,-2.7,-3.9,-51.7
CC(C)OC(=O)CSc1nc(N2CCOCC2)c2c(c1C#N)CC(C)(C)OC2,5.0,.,-0.7,-2.3,-4.6
